Published values pooled from the literature.
≈ marks a conversion by molar mass, not a printed value.

SMILES | target or system | assay | test system | setting | quantity | value
COc1ccc(/C=C/c2coc3ccc(OC)cc3c2=O)cc1 | HSC-2 | cell growth or viability, MTT | – | 7 h | CC50 | 20 µM
COc1cc(OC)cc(-c2c(-c3ccccn3)nc3n2CCC3)c1 | Leishmania infantum | parasite growth | – | 5 days, intracellular, amastigote | EC50 | 1.26 µM
COc1ccc2occ(/C=C/c3ccc(O)cc3)c(=O)c2c1 | HSC-2 | cell growth or viability, MTT | – | 7 h | CC50 | 5.5 µM
COc1ccc(NC(=O)c2c(Nc3ccccc3)sc(C#N)c2NC(=O)CNc2ccc(Cl)cc2)cc1 | HCT-116 | cell growth or viability, SRB | – | 100 µM, 48 h | viability | 33.5%
O=C1NC(=S)N/C1=C\c1ccc(-c2ccc(N(c3ccccc3)c3ccccc3)cc2)c2ccccc12 | Streptococcus mutans | microbial killing, broth dilution | ATCC25175 | – | MBC | > 1000 mg/L
Cc1c(C)c2c(c(C)c1O)CCC(C)(C(=O)O)O2 (centres unmarked) | – | lipid peroxidation, inhibitor | – | – | IC50 | 107 mg/L
O=C(O)CN1C(=O)/C(=C/c2ccc(-c3ccc(N(c4ccccc4)c4ccccc4)cc3)c3ccccc23)NC1=S | Streptococcus mutans | microbial killing, broth dilution | ATCC25175 | – | MBC | > 1000 mg/L
COc1ccc(NC(=O)c2c(Nc3ccccc3)sc(C(=O)NN=Cc3ccc(Cl)cc3)c2NC(C)=O)cc1 | HCT-116 | cell growth or viability, SRB | – | 100 µM, 48 h | viability | 50.9%
COc1cccnc1-c1nc2ccccn2c1Nc1ccc(F)cc1 | Leishmania infantum | parasite growth | – | 5 days, intracellular, amastigote | EC50 | 31.6 µM
O=C(O)CN1C(=O)/C(=C/c2c3ccccc3c(-c3ccc(N(c4ccccc4)c4ccccc4)cc3)c3ccccc23)SC1=S | Streptococcus mutans | microbial killing, broth dilution | ATCC25175 | – | MBC | > 1000 mg/L
Fc1ccc(NCc2c(-c3ccccn3)nc3ccccn23)cc1 | Leishmania infantum | parasite growth | – | 5 days, intracellular, amastigote | EC50 | 12.6 µM
CNC(=O)c1cc(Oc2ccc(NC(=O)Nc3ccc(Cl)c(C(F)(F)F)c3)cc2)ccn1 | HCT-116 | cell growth or viability, SRB | – | 1 nM, 48 h | viability | 100%
CC(=O)N(c1ccc(F)cc1)c1c(-c2ccccn2)nc2ccccn12 | Leishmania infantum | parasite growth | – | intracellular, amastigote | IC50 | > 64 µM
COc1ccc(NC(=O)c2c(Nc3ccccc3)sc(C#N)c2NC(=O)CNc2ccc(OC)c(OC)c2)cc1 | HCT-116 | cell growth or viability, SRB | – | 1 µM, 48 h | viability | 65.2%
O=C1NC(=S)N/C1=C\c1ccc(-c2ccc(N(c3ccccc3)c3ccccc3)cc2)cc1 | Streptococcus mutans | microbial killing, broth dilution | ATCC25175 | – | MBC | > 1000 mg/L
COc1ccc(NC(=O)c2c(Nc3ccccc3)sc(C(=O)NN=Cc3ccc(C)cc3)c2NC(C)=O)cc1 | HCT-116 | cell growth or viability, SRB | – | 1 µM, 48 h | viability | 76.4%
c1ccc(-c2nc3n(c2-c2ccncc2)CCC3)nc1 | Leishmania infantum | parasite growth | – | intracellular, amastigote | IC50 | > 64 µM
O=C1NC(=S)S/C1=C\c1ccc(-c2ccc(N(c3ccccc3)c3ccccc3)cc2)c2ccccc12 | Streptococcus mutans | microbial killing, broth dilution | ATCC25175 | – | MBC | > 1000 mg/L
NC(=O)N1c2ccccc2C=Cc2ccccc21 | – | MES seizures | rat | intraperitoneal | ED50 | 6.5 mg/kg
COc1ccc2occ(/C=C/c3cc(OC)c(OC)c(OC)c3)c(=O)c2c1 | HSC-2 | cell growth or viability, MTT | – | 6.7 h | CC50 | 50 µM
O=C1NC(=S)S/C1=C\c1ccc(-c2ccc(N(c3ccccc3)c3ccccc3)cc2)cc1 | Streptococcus pyogenes | microbial killing, broth dilution | ATCC19615 | – | MBC | > 1000 mg/L
COc1ccc(NC(=O)c2c(Nc3ccccc3)sc(C#N)c2NC(=O)CNc2ccc([N+](=O)[O-])cc2)cc1 | HCT-116 | cell growth or viability, SRB | – | 1 nM, 48 h | viability | 103%
COc1ccc2nc(-c3cc(N(C)C)ccn3)c(N(C)c3ccc(F)cc3)n2c1 | Leishmania infantum | parasite growth | – | intracellular, amastigote | EC50 | 1.58 µM
COc1ccc(NC(=O)c2c(Nc3ccccc3)sc(C#N)c2NC(=O)CNc2ccc(C)cc2)cc1 | HCT-116 | cell growth or viability, SRB | – | 100 µM, 48 h | viability | 60.3%
COc1cccnc1-c1nc2ccccn2c1N(C)c1ccc(F)cc1 | Leishmania infantum | parasite growth | – | intracellular, amastigote | EC50 | 1.58 µM
O=C(O)CN1C(=O)/C(=C/c2ccc(-c3ccc(N(c4ccccc4)c4ccccc4)cc3)c3ccccc23)SC1=S | Streptococcus mutans | microbial growth, broth dilution | ATCC25175 | – | MIC | 1000 mg/L (≈ 1750 µM)
Cc1ccc2nc(-c3ccccn3)c(CN(CC(C)C)c3cccc(C(F)(F)F)c3)n2c1 | Leishmania infantum | parasite growth | – | intracellular, amastigote | EC50 | 3.16 µM
COc1ccc(NC(=O)c2c(Nc3ccccc3)sc(C(=O)NN=Cc3ccc(Br)cc3)c2NC(C)=O)cc1 | HCT-116 | cell growth or viability, SRB | – | 1 µM, 48 h | viability | 72.8%
O=C(O)CN1C(=O)/C(=C/c2ccc(-c3ccc(N(c4ccccc4)c4ccccc4)cc3)cc2)SC1=S | Streptococcus mutans | microbial growth, broth dilution | ATCC25175 | – | MIC | 1000 mg/L (≈ 1910 µM)
